TRPC4 potent – positive allosteric modulators of TRPC4, primary screen, cell-based, mouse TRPC4beta, HEK293 mu-opioid, Fluo-4 calcium; DAMGO EC20, Fluo-4 Ca2+ flux; active compounds read high; B-score at 10 µM; 0.42% of 310,000 active;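 active means B-score of calcium response area above 5 SD of library B-scores, with initial fluorescence ratio within 5 SD of library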;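 further: B-score of integrated fluorescence ratio over time as area under calcium response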
Target sequence (Q9QUQ5 whole entry, looked up): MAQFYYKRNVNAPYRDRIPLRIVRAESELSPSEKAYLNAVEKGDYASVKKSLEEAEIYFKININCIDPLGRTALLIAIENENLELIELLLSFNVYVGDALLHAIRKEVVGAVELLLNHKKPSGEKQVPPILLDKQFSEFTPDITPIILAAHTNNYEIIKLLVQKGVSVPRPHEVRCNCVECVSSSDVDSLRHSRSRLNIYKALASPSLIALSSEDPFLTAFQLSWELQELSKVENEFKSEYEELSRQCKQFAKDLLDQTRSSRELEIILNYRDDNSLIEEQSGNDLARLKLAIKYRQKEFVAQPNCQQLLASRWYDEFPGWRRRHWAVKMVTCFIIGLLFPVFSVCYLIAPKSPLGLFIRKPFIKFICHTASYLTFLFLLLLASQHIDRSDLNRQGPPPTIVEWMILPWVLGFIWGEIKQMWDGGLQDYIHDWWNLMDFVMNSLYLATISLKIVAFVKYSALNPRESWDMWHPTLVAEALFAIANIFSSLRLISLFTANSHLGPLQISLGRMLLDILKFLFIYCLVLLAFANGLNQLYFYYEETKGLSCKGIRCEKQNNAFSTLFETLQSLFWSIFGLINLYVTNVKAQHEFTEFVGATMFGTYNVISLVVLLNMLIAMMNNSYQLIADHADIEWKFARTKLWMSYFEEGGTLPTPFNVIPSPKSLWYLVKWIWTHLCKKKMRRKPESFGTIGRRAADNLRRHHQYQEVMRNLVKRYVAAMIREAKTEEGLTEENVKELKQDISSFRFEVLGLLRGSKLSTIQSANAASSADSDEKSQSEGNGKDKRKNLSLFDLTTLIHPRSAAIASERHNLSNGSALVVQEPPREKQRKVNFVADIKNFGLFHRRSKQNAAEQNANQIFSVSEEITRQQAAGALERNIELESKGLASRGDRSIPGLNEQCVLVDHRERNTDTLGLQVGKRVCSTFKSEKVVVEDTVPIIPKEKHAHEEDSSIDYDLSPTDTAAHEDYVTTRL
TRPC4 agonist – activators of mouse TRPC4 channel, primary screen, Fluo4 calcium, HEK293 TRPC4beta/mu-opioid cells; 0.49% of 310,000 active; AID 2237, 2010; Short transient receptor potential channel 4 (Mus musculus), Q9QUQ5; Fluo4 calcium fluorescence; active compounds read high; B-score at 10 µM;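 active means B-score above 5 SD of library B-scores, and initial fluorescence ratio not above library mean plus 5 SD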;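 further: positive B-score marks a calcium rise read as TRPC4 activation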
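Material: HEK293 stable line with TRPC4beta plus mu-opioid receptor; technique: Fluo4 calcium-sensitive dye fluorescence, kinetic, 1 Hz baseline; timing: Fluo4 dye loading 45 min at room temperature, 110 s recording; controls: assay buffer as low control, maximal DAMGO as high control; read-out: integrated baseline-normalised fluorescence ratio, converted to per-well B score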
TRPC6 inhibitor – mouse TRPC6 channel inhibitors, primary screen, cell-based, HEK293, membrane potential dye. ACh-evoked depolarization; active compounds read low. B-score at 10 µM. 1.1% of 310,000 active. AID 2553, 2010;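 active means B-score under library mean minus 3 SD, initial fluorescence not abnormally high, positive integrated signal ratio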;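 further: B-score derived from integrated fluorescence ratio over the kinetic read; more negative B-score means stronger inhibition of depolarization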
TRPC4 block – inhibitors of mouse TRPC4 channel, primary screen, Fluo4 calcium, HEK293 TRPC4beta/mu-opioid cells | Short transient receptor potential channel 4 (Mus musculus), Q9QUQ5 | DAMGO-evoked Fluo4 calcium flux; active compounds read low | B-score at 10 µM | 0.39% of 300,000 active | AID 2247, 2010;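 active means B-score over 3 SD under the library average, no early fluorescence shift, positive overall ratio signal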
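Assay system: Stable TRPC4beta/mu-opioid receptor HEK293 cells | Reagent: DAMGO in two steps, submaximal then maximal | Compound dosing: Single concentration per test compound | Signal: Fluo4 Ca2+ flux fluorescence | Evaluation: Per-well B score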
Pemphigus Ab inh – inhibitors of pemphigus antibody binding to DSG3, primary screen, biochemical, bead-based, flow cytometry, scFv-GFP; binding (percent of control), % at 10 µM; DSG3-coupled beads, scFv-anti-DSG3-GFP binding; active compounds read low; 0.48% of 310,000 active; AID 588358, 2011;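 active means binding more than 3 SD below its plate's average and above zero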;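 further: hits lower antibody fragment binding to DSG3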
TRPC6 activator – mouse TRPC6 channel activators, primary screen, cell-based, HEK293, membrane potential dye; Short transient receptor potential channel 6 (Mus musculus), Q61143; HEK293-TRPC6 membrane potential dye fluorescence; active compounds read high; 0.13% of 310,000 active; AID 2550, 2010; B-score at 10 µM;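 active means B-score of the integrated fluorescence ratio above library mean plus 3 SD, and starting fluorescence ratio within library mean plus 5 SD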;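 further: higher score means more depolarization so channel activation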
HEK293 TRPC6 ctr – parental HEK293 membrane potential modulation, confirmation, counter-screen for TRPC6 modulator project, cell-based. shares compounds with TRPC6 inhibitor. membrane potential dye fluorescence. membrane potential signal change, % at 10 µM. 51% of 2,400 active. AID 488924, 2010;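 active means membrane potential signal moves up or down beyond 5 SD from buffer-only wells, on both duplicate plates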
HEK293 MPD ctr 2 – second check of TRPC6 modulator effects in parental HEK293 cells; shares compounds with TRPC6 inhibitor; membrane potential dye fluorescence; after compound, maximal acetylcholine stimulation; inhibition, % at 10 µM; 14% of 2,400 active; AID 488926;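 active means membrane potential signal drops by more than 5 SD from the mean control signal, in both duplicate plates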;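 further: plate controls were acetylcholine ECmax control wells for no effect and buffer only wells for full effect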
TRPC4/MOR mod – TRPC4 modulation by TRPC6 hit compounds, confirmation, selectivity assay for TRPC6 modulator project, cell-based, HEK293 TRPC4/mu-opioid, membrane potential dye, mouse; percent change from control (negative = decrease, positive = increase), % at 10 µM; 69% of 2,400 active; membrane potential fluorescence; shares compounds with TRPC6 inhibitor;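 active means membrane potential signal moved up or down beyond 5 SD of buffer control wells, in both duplicate plates, actives on both sides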;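 further: plate controls were assay buffer wells for no effect and DAMGO maximal-effect wells for full effect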
TRPC4/MOR inh 2 – mouse TRPC4 off-target activity of TRPC6 modulators, second screen | HEK293 TRPC4/mu-opioid, membrane potential dye fluorescence; stimulated with maximal-effect DAMGO | inhibition, % at 10 µM | 55% of 2,400 active | AID 488928 | shares compounds with TRPC6 inhibitor;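 active means drop in membrane potential signal beyond 5 SD of the control wells in both duplicate plates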;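 further: TRPC4 counter screen for TRPC6 hits run under conditions tuned for TRPC6 not TRPC4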
TRPC6 block conf – mouse TRPC6 channel inhibitors, confirmation, HEK293 cells, membrane potential dye, duplicate; shares compounds with TRPC6 inhibitor; ACh-evoked depolarization; inhibition, % at 10 µM; 43% of 3,300 active; AID 488960, 2010;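 active means fluorescence ratio falls more than 5 SD below the full-stimulation control mean, in both duplicate runs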;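 further: integrated fluorescence ratio of peak minus minimum over baseline after agonist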
TRPC6 act conf – mouse TRPC6 channel activators, confirmation, HEK293 cells, membrane potential dye, duplicate; activation, % at 10 µM; 11% of 2,800 active; AID 488961, 2010; shares compounds with TRPC6 inhibitor; HEK293-TRPC6 membrane potential dye fluorescence, FDSS;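 active means ratio signal rise beyond 5 SD above unstimulated control wells' mean, seen in both duplicate runs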;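 further: plate controls were buffer EC0 wells for no effect and acetylcholine ECmax response for full effect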
Numbers without * were called inactive; i = inactive; / = no result shown. Most compounds without a hit are left out; they make up all but 2.5% or so of the library.

SMILES	TRPC4 potent	TRPC4 agonist	TRPC6 inhibitor	TRPC4 block	Pemphigus Ab inh	TRPC6 activator	HEK293 TRPC6 ctr	HEK293 MPD ctr 2	TRPC4/MOR mod	TRPC4/MOR inh 2	TRPC6 block conf	TRPC6 act conf
CCN(CC1COc2ccccc2O1)C(=S)Nc1ccccc1 (configuration not stated)	i	i	i	i	103	i	/	/	/	/	/	/
CCC(=O)N/C(=N/c1nc(C)cc(C)n1)Nc1cccc(OC)c1	i	i	-5.8*	i	122	i	i	i	i	i	i	i
COc1ccc2cc(C(=O)N/N=C/c3sc4ccccc4c3O)ccc2c1	i	i	i	i	109	72*	138%*	108%*	261%*	i	/	38%*
O=C(N/N=C/c1ccc([N+](=O)[O-])s1)c1ccccc1	i	i	-6*	i	/	i	i	i	i	i	i	i
Cc1cccc(C(=O)NCC(=O)Nc2ccc(S(=O)(=O)Nc3nc(C)cc(C)n3)cc2)c1	i	i	i	i	96	i	/	/	/	/	/	/
CCn1c(C)cc(/C=C2/SC(=S)NC2=O)c1C	i	i	i	i	100	i	/	/	/	/	/	/
CNC(=S)N1CCN(CCNC2=CC(=O)CC(C)(C)C2)CC1	i	i	i	i	99	i	/	/	/	/	/	/
CC(C)c1[nH]nc2c1C(Cc1ccccc1)C(C#N)=C(N)O2 (configuration not stated)	i	i	-6.4*	i	104	i	i	i	i	i	i	i
Cc1ccc2nc(N=C(N)N)nc(C)c2c1	i	i	-9.4*	i	107	i	-196%*	i	-36%*	64%*	37%*	i
CC(C)(C)OC(=O)N1CCCC(C(=O)Nc2ccc(C(=O)N3CCOCC3)cc2)C1 (configuration not stated)	/	/	/	/	102	/	/	/	/	/	/	/
